How the values were obtained:
[1] = In vivo pharmacokinetic parameter, half-life (t1/2) was measured in dog after 1 mg/kg iv administration
[2] = system: Human immunodeficiency virus 1; assay: microbe, parasite or virus in culture; assay type: functional, organism-based; conditions: Human immunodeficiency virus 1, U-87 MG
[3] = system: Rattus norvegicus; assay: Oral bioavailability was evaluated in rat at a dose of 10 mg/kg; assay type: ADME, organism-based; conditions: in vivo
How it was run: (§1)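 Rat pharmacokinetics using the amorphous tartrate salt. Dosing was 10 mg/kg iv in 20% hydroxypropyl-β-cyclodextrin and 10 mg/kg po in 0.4% methylcellulose. […] Oral bioavailability was derived by comparing oral with iv exposure.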

[4] = system: Rattus norvegicus; assay: Area under curve (0-6 hr) value in rat at a concentration of 10 mg/kg after peroral administration.; assay type: ADME, organism-based; set-up: time < 6 hr, dose 10 mg/kg, route oral; conditions: in vivo, po
[5] = system: Rattus norvegicus; assay: In vivo pharmacokinetic parameter, Area under curve (AUC) was measured in rat after 10 mg/kg iv administration; assay type: ADME, organism-based; set-up: dose 10 mg/kg, route intravenous
How it was run: as §1

[6] = In vivo pharmacokinetic parameter, half-life (t1/2) was measured in dog after 1 mg/kg iv administration; remark: listed apart in the source
[7] = system: Canis familiaris; assay: Oral bioavailability was evaluated in dog at a dose of 3 mg/kg; conditions: in vivo
[8] = Oral bioavailability was evaluated in monkey at a dose of 2 mg/kg; conditions: simiiformes, in vivo
[9] = In vivo pharmacokinetic parameter, Area under curve (AUC) was measured in monkey after 2 mg/kg iv administration; conditions: simiiformes
[10] = In vivo pharmacokinetic parameter, half-life (t1/2) was measured in rat after 10 mg/kg iv administration; assay type: ADME, organism-based; set-up: dose 10 mg/kg, route intravenous
How it was run: as §1

[11] = molecular target: C-C chemokine receptor type 5 (Homo sapiens, UniProt P51681); assay: Inhibition of RANTES binding to C-C chemokine receptor type 5
Sequence of C-C chemokine receptor type 5 (P51681 whole entry): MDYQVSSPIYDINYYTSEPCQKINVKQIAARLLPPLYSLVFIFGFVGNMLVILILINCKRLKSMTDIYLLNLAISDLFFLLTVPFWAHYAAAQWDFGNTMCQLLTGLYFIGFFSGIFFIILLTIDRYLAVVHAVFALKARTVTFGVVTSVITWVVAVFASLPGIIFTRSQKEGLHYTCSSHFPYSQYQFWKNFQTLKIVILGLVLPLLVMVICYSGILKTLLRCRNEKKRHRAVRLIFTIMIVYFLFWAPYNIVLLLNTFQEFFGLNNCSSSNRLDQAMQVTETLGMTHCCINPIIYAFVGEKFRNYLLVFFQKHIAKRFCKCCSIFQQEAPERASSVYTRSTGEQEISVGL

[12] = In vivo pharmacokinetic parameter, half-life (t1/2) was measured in monkey after 2 mg/kg iv administration; conditions: simiiformes
[13] = system: Canis familiaris; assay: In vivo pharmacokinetic parameter, Area under curve (AUC) was measured in dog after 1 mg/kg iv administration
[14] = system: Rattus norvegicus; assay: Area under curve (0-6 hr) value in rat at a concentration of 10 mg/kg, peroral administration.; assay type: ADME, organism-based; set-up: time < 6 hr, dose 10 mg/kg, route oral; conditions: in vivo, po

IC50 [2] [nM] | AUC 0-6h [4] [ng·h/mL] | Ki [11] [nM] | SMILES | also measured
13 | – | 54 | Cc1cccc(C)c1C(=O)N1CCC(C)(N2CCC(C(=O)c3ccc(Br)cc3)CC2)CC1 | –
5.6 | 2400 | 18 | CO/N=C(\c1ccc(Br)cc1)C1CCN(C2(C)CCN(C(=O)c3c(C)cc[n+]([O-])c3C)CC2)CC1 | –
1.3 | 1000 | 1.8 | CCO/N=C(\c1ccc(Br)cc1)C1CCN(C2(C)CCN(C(=O)c3c(C)cccc3C)CC2)CC1 | –
0.5 | 1300 | 4.5 | CO/N=C(\c1ccc(Br)cc1)C1CCN(C2(C)CCN(C(=O)c3c(C)cccc3N)CC2)CC1 | –
1.2 | 1400 | 2 | CO/N=C(/c1ccc(Br)cc1)C1CCN(C2CCN(C(=O)c3c(C)cccc3C)CC2)CC1 | –
1.5 | 2100 | – | CON=C(c1ccc(Br)cc1)C1CCN(C2(C)CCN(C(=O)c3c(C)cccc3C)CC2)CC1 | –
2.8 | 1200 | 25 | CO/N=C(/c1ccc(Br)cc1)C1CCN(C2(C)CCN(C(=O)c3c(C)cccc3C)CC2)CC1 | –
9.2 | – | 48 | CCO/N=C(/c1ccc(Br)cc1)C1CCN(C2(C)CCN(C(=O)c3c(C)cccc3C)CC2)CC1 | –
4 | 3000 | – | CO/N=C(\c1ccc(Br)cc1)C1CCN(C2(C)CCN(C(=O)c3c(C)cccc3O)CC2)CC1 | –

Second part, the molecule before the results:

SMILES | IC50 [2] [nM] | AUC 0-6h [4] [ng·h/mL] | Ki [11] [nM] | also measured
CCO/N=C(\c1ccc(Br)cc1)C1CCN(C2(C)CCN(C(=O)c3c(C)cc[n+]([O-])c3C)CC2)CC1 [ANCRIVIROC] | 0.6 | 6500 | 2.1 | half-life [1]: 10 h; BA [3]: 63%; AUC [5]: 13000 ng·h/mL; half-life [6]: 10 h; BA [7]: 92%; BA [8]: 52%; AUC [9]: 7400 ng·h/mL; half-life [10]: 5 h; half-life [12]: 6 h; AUC [13]: 2800 ng·h/mL
CCO/N=C(\c1ccc(Br)cc1)C1CCN(C2(C)CCN(C(=O)c3c(C)ccnc3C)CC2)CC1 | 0.2 | 2100 | 1.1 | –
Cc1cccc(C)c1C(=O)N1CCC(C)(N2CCC(Oc3ccc(Br)cc3)CC2)CC1 | – | – | 29 | –
Cc1cccc(C)c1C(=O)N1CCC(C)(N2CCC(Cc3ccc(Br)cc3)CC2)CC1 | 10 | – | 66 | AUC 0-6h [14]: 40 ng·h/mL
Cc1cccc(C)c1C(=O)N1CCC(C)(N2CCC(Nc3ccc(Br)cc3)CC2)CC1 | 5.5 | 150 | – | –
CO/N=C(\c1ccc(Br)cc1)C1CCN(C2(C)CCN(C(=O)c3c(N)cccc3Cl)CC2)CC1 | 0.6 | 610 | 3.4 | –
COc1ccc(S(=O)(=O)c2ccc(CC3CCN(C4CCN(C(=O)c5ccc(F)c6ccccc56)CC4)CC3)cc2)cc1 | – | – | 66 | –
CO/N=C(\c1ccc(Br)cc1)C1CCN(C2(C)CCN(C(=O)c3c(C)ccnc3C)CC2)CC1 | 0.5 | 1900 | 1.1 | –

Source: ChEMBL document CHEMBL1134621, “Discovery of 4-[(Z)-(4-bromophenyl)- (ethoxyimino)methyl]-1'-[(2,4-dimethyl-3- pyridinyl)carbonyl]-4'-methyl-1,4'- bipiperidine N-oxide (SCH 351125): an orally bioavailable human CCR5 antagonist for the treatment of HIV infection” (J Med Chem, 2001)
